Reference: ChEMBL document CHEMBL1153403, “Design, synthesis, and evaluation of novel fluoroquinolone-aminoglycoside hybrid antibiotics” (J Med Chem, 2009)
Values after ≈ are worked out from the molar mass of the structure shown.

What was measured:
Escherichia coli [1] = assay: Resistance index, MIC for aminoglycosides-resistant Escherichia coli BL21 harboring pETSACG1 expressing APH(3')-3a enzyme to MIC for Escherichia coli BL21; format: functional
How it was run: (§1)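 Ratio of MIC on the plasmid-bearing resistant strain to MIC on its background strain (pETSACG1 vs BL21; pET9d or pSF815 vs XL1 blue). MICs by NCCLS double microdilution from starting concentrations of 384 and 1.5 µg/mL, in duplicate, two to four experiments.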

Bacillus subtilis = assay: Antibacterial activity against aminoglycosides-susceptible Bacillus subtilis ATCC 6633 by double-microdilution method; format: functional
Escherichia coli [2] = assay: Antibacterial activity against aminoglycosides-resistant Escherichia coli XL1-blue harboring pET9d expressing APH(3')-1a enzyme by double-microdilution method; format: functional
Escherichia coli [3] = assay: Antibacterial activity against Escherichia coli XL1-blue by double-microdilution method; format: functional
[4] = Ratio of kcat/km for aminoglycoside 3'-phosphotransferase 3a
[5] = Activity at aminoglycoside 3'-phosphotransferase 3a
Escherichia coli [6] = assay: Antibacterial activity against kanamycin-resistant Escherichia coli AG100A expressing aminoglycosides resistant APH(3')-1 enzyme by double-microdilution method; format: functional
Escherichia coli [7] = assay: Antibacterial activity against aminoglycosides-resistant Escherichia coli BL21 harboring pETSACG1 expressing APH(3')-3a enzyme by double-microdilution method; format: functional
Escherichia coli [8] = assay: Antibacterial activity against Escherichia coli BL21 by double-microdilution method; format: functional
Escherichia coli [9] = assay: Antibacterial activity against Escherichia coli ATCC 25922 by double-microdilution method; format: functional
Escherichia coli [10] = assay: Antibacterial activity against kanamycin-resistant Escherichia coli AG100B expressing aminoglycosides resistant APH(3')-1 enzyme by double-microdilution method; format: functional
Escherichia coli [11] = assay: Resistance index, MIC for aminoglycosides-resistant Escherichia coli XL1-blue harboring pET9d expressing APH(3')-1a enzyme to MIC for Escherichia coli XL1-blue; format: functional; how it was run: as §1
Escherichia coli [12] = assay: Antibacterial activity against Escherichia coli R477-100 by double-microdilution method; format: functional
Escherichia coli [13] = assay: Resistance index, MIC for aminoglycosides-resistant Escherichia coli XL1-blue harboring pSF815 expressing AAC(6')-APH(2'') enzyme to MIC for Escherichia coli XL1-blue; format: functional; how it was run: as §1
Escherichia coli [14] = assay: Antibacterial activity against aminoglycosides-resistant Escherichia coli XL1-blue harboring pSF815 expressing AAC(6')-APH(2'') enzyme by double-microdilution method; format: functional
Staphylococcus aureus = assay: Antibacterial activity against methicillin-resistant Staphylococcus aureus ATCC 43300 by double-microdilution method; format: functional
Escherichia coli [15] = assay: Inhibition of protein synthesis in Escherichia coli S30 extracts assessed as luciferase activity after 1 hr by coupled transcription/translation assay; format: functional; conditions: Escherichia coli, 1 h; read-out: IC50
How it was run: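 Coupled transcription/translation of the pBESTluc plasmid in E. coli S30 extract with varying compound concentrations, 37 °C for 60 min. Reactions were cooled on ice, diluted in Tris-phosphate pH 7.8 reagent, and luciferase luminescence was read immediately after substrate addition. IC50 came from concentration-response curves fitted to at least two independent experiments.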

[16] = Inhibition of Escherichia coli DNA gyrase assessed as reduction in relaxed pBR322 DNA supercoiling activity after 1 hr by electrophoresis
How it was run: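 Supercoiling of relaxed pBR322 (12.5 ng/µL) by E. coli DNA gyrase in 35 mM Tris-Cl pH 7.5 with 24 mM KCl, 4 mM MgCl₂, 2 mM DTT, 1.8 mM spermidine, 1 mM ATP, 6.5% glycerol and 0.1 mg/mL BSA. Incubated 37 °C for 1 h, stopped with loading dye plus chloroform/isoamyl alcohol, and resolved on 1% agarose. IC50 is the concentration halving activity versus drug-free control.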

[17] = Inhibition of Escherichia coli topoisomerase 4 assessed as reduction in supercoiled pBR322 DNA relaxation activity after 30 mins by electrophoresis
How it was run: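 E. coli TopoIV relaxation of supercoiled pBR322 in 40 mM HEPES-KOH pH 7.6 with 100 mM potassium glutamate, 10 mM Mg(OAc)₂, 10 mM DTT, 1 mM ATP and 50 µg/mL albumin. Incubated 37 °C for 30 min, stopped with EDTA, loading dye and chloroform/isoamyl alcohol, then run on 1% agarose. Supercoiled DNA percentage was quantified from gel images. IC50 is the 50% reduction versus drug-free control.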

Compound	Ratio (Escherichia coli [1])	MIC (Bacillus subtilis) [µg/mL]	MIC (Escherichia coli [2]) [µg/mL]	MIC (Escherichia coli [3]) [µg/mL]	kcat/Km [4] [×10⁴ /M/s]	Km [5] [µM]	kcat [5] [s⁻¹]	MIC (Escherichia coli [6]) [µg/mL]	MIC (Escherichia coli [7]) [µg/mL]	MIC (Escherichia coli [8]) [µg/mL]	MIC (Escherichia coli [9]) [µg/mL]	MIC (Escherichia coli [10]) [µg/mL]	Ratio (Escherichia coli [11])	MIC (Escherichia coli [12]) [µg/mL]	Ratio (Escherichia coli [13])	MIC (Escherichia coli [14]) [µg/mL]	MIC (Staphylococcus aureus) [µg/mL]	IC50 (Escherichia coli [15]) [µM]	IC50 ([16]; read-out: IC50) [µM]	IC50 ([17]; read-out: IC50) [µM]	also measured
NC[C@@H]1O[C@H](O[C@H]2[C@@H](O)[C@H](O[C@@H]3[C@@H](O)[C@H](N)C[C@H](N)[C@H]3O[C@H]3O[C@H](CN)[C@@H](O)[C@H](O)[C@H]3N)O[C@@H]2C(=O)NCc2cn(CC(O)CN3CCN(c4cc5c(cc4F)c(=O)c(C(=O)O)cn5C4CC4)CC3)nn2)[C@H](N)[C@@H](O)[C@@H]1O (stereo partly specified)	1	3 (≈ 2.74 µM)	12 (≈ 10.9 µM)	6 (≈ 5.47 µM)	2.9	86.8	2.5	0.75 (≈ 0.684 µM)	0.2 (≈ 0.182 µM)	0.2 (≈ 0.182 µM)	3 (≈ 2.74 µM)	12 (≈ 10.9 µM)	2	6 (≈ 5.47 µM)	8	48 (≈ 43.8 µM)	12 (≈ 10.9 µM)	–	–	–	–
NC[C@@H]1O[C@H](O[C@H]2[C@@H](O)[C@H](O[C@@H]3[C@@H](O)[C@H](N)C[C@H](N)[C@H]3O[C@H]3O[C@H](CN)[C@@H](O)[C@H](O)[C@H]3N)O[C@@H]2COCc2cn(CCN3CCN(c4cc5c(cc4F)c(=O)c(C(=O)O)cn5C4CC4)CC3)nn2)[C@H](N)[C@@H](O)[C@@H]1O	1	0.75 (≈ 0.712 µM)	12 (≈ 11.4 µM)	3 (≈ 2.85 µM)	–	–	–	0.38 (≈ 0.361 µM)	0.2 (≈ 0.19 µM)	0.2 (≈ 0.19 µM)	3 (≈ 2.85 µM)	12 (≈ 11.4 µM)	4	3 (≈ 2.85 µM)	4	12 (≈ 11.4 µM)	6 (≈ 5.7 µM)	18.1	0.041	7.9	–
NC[C@@H]1O[C@H](O[C@H]2[C@@H](O)[C@H](O[C@@H]3[C@@H](O)[C@H](N)C[C@H](N)[C@H]3O[C@H]3O[C@H](CN)[C@@H](O)[C@H](O)[C@H]3N)O[C@@H]2C(=O)Nc2ccc(-c3cn(Cc4ccc(CN5CCN(c6cc7c(cc6F)c(=O)c(C(=O)O)cn7C6CC6)CC5)cc4)nn3)cc2)[C@H](N)[C@@H](O)[C@@H]1O	1	1.5 (≈ 1.25 µM)	3 (≈ 2.49 µM)	3 (≈ 2.49 µM)	–	–	–	0.75 (≈ 0.623 µM)	0.4 (≈ 0.332 µM)	0.4 (≈ 0.332 µM)	3 (≈ 2.49 µM)	3 (≈ 2.49 µM)	1	1.5 (≈ 1.25 µM)	8	24 (≈ 19.9 µM)	3 (≈ 2.49 µM)	16.7	0.085	0.55	–
NC[C@@H]1O[C@H](O[C@H]2[C@@H](O)[C@H](O[C@@H]3[C@@H](O)[C@H](N)C[C@H](N)[C@H]3O[C@H]3O[C@H](CN)[C@@H](O)[C@H](O)[C@H]3N)O[C@@H]2CO)[C@H](N)[C@@H](O)[C@@H]1O [FRAMYCETIN]	8	1.5 (≈ 2.44 µM)	96 (≈ 156 µM)	6 (≈ 9.76 µM)	42	5.7	2.4	96 (≈ 156 µM)	48 (≈ 78.1 µM)	6 (≈ 9.76 µM)	48 (≈ 78.1 µM)	384 (≈ 625 µM)	16	24 (≈ 39 µM)	>64	> 384	384 (≈ 625 µM)	10.5	–	–	IC50 [16]: Not Active; IC50 [17]: Not Active
